Published values pooled from the literature.
Each line is one published result; the experiments were not run side by side.
Organism: Plasmodium falciparum
Effect on: parasite growth

| SMILES | method | strain | time | setting | EC50 |
| --- | --- | --- | --- | --- | --- |
| CCn1cc(-c2nc(C)no2)c(=O)c2cc(F)c(N3CCC(Cc4ccccc4)CC3)cc21 |  | 3D7 |  | blood stage | 32.1 nM |
| C[C@H]1[C@@H](O)O[C@@H]2O[C@@]3(C)CC[C@H]4[C@H](C)CC[C@@H]1[C@@]24OO3 |  | NF54 | 24 h | gametocyte | 13.8 nM |
| CC(C)(C)OC(=O)Nc1ccc2c(Nc3ccc(OCc4cccc(F)c4)c(Cl)c3)ccnc2c1 |  | D6 |  | drug-resistant strain, blood stage | 50 nM |
| COc1ccc(OCCCO)cc1-c1cn2cc(-c3nnc(NCCCCc4ccccc4)o3)ccc2n1 |  | 3D7 | 72 h | blood stage | 2980 nM |
| CCOC(=O)c1c(NC(=O)c2ccccc2)sc2c(O)c(CCN(C)C)ccc12 |  | 3D7 | 48 h | blood stage | ≤ 200 nM |
| COc1ccc(Nc2ccnc3cc(-c4ccc(S(=O)(=O)N5CCN(C)CC5)cc4)ccc23)cc1 |  | D6 |  | drug-resistant strain, blood stage | 18 nM |
| O=C(Nc1ccc(CNc2ncnc3ccccc23)cc1)c1ccc(Cl)c(F)c1 |  | 3D7 | 72 h | blood stage | 1510 nM |
| Cc1ccc(Nc2ccnc3cc(-c4ccc(S(=O)(=O)N5CCN(C)CC5)cc4)ccc23)cn1 |  | D6 |  | drug-resistant strain, blood stage | 22 nM |
| CCn1cc(C(N)=O)c(=O)c2cc(F)c(N3CCC(C)CC3)cc21 |  | 3D7 | 72 h | blood stage | 390 nM |
| COc1ccc(NC(=O)N2CCCCN3[C@H](CN(C)C)[C@H](c4ccc(C#Cc5ccccc5)cc4)[C@@H]3C2)cc1 |  | DD2 |  | blood stage | 13 nM |
| COc1ccc(Nc2ccnc3cc(Nc4ccnc(N5CCN(C)CC5)n4)ccc23)cc1Cl |  | D6 |  | drug-resistant strain, blood stage | 78 nM |
| CCn1cc(-c2nc(C)no2)c(=O)c2cc(F)c(N3CCCCCC3)cc21 |  | 3D7 | 72 h | blood stage | 35 nM |
| CCCNCC(O)COc1ccccc1C(=O)CCc1ccccc1 (centres unmarked) | SYBR Green | 3D7 |  | blood stage | 2690 nM |
| CCn1cc(C(=O)N2CCOCC2)c(=O)c2cc(F)c(N3CCC(C)CC3)cc21 |  | 3D7 | 72 h | blood stage | > 10000 nM |
| COc1ncc(Nc2ccnc3cc(-c4ccc(S(=O)(=O)N5CCN(C)CC5)cc4)ccc23)cn1 |  | D6 |  | drug-resistant strain, blood stage | 50 nM |
| CNS(=O)(=O)c1ccccc1Nc1nc(Nc2ccc(N3CCOCC3)cc2OC)ncc1Br |  | 3D7 | 72 h | blood stage | 282 nM |
| CCn1cc(-c2nc(C)no2)c(=O)c2cc(F)c(N3CCCC3)cc21 |  | 3D7 | 72 h | blood stage | 500 nM |
| CNS(=O)(=O)c1ccccc1Nc1nc(Nc2cc(OC)c(OC)cc2C)ncc1Br |  | 3D7 | 72 h | blood stage | 153 nM |
| CCn1cc(-c2nc(C)no2)c(=O)c2cc(F)c(N3CCN(C(C)=O)CC3)cc21 |  | 3D7 | 72 h | blood stage | > 10000 nM |
| CN1CCN(S(=O)(=O)c2ccc(-c3ccc4c(Nc5cnc(C#N)cn5)ccnc4c3)cc2)CC1 |  | D6 |  | drug-resistant strain, blood stage | 120 nM |
